# CSN deneddyl inh – CSN deneddylation inhibition; Q92905; Purified CSN, SCF-Nedd8-OG deneddylation, fluorescence polarization; inhibition, % at 12.5 µM; 0.38% of 360,000 active; AID 651999;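 active = pattern-corrected inhibition above about 35%, with an unprinted fluorescence ratio check between 0.5 and 1.5, limit read from the data, passing the limit was not always enough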
#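 Assay system: purified human Csn5 enzyme expressed in HEK293T cells; Input: 0.24 nM Csn5 enzyme, final concentration; Reagent: 10 nM SCFSkp2-Nedd8OG; Compound dosing: 12.5 µM single point; Times: reaction 90 min, room temperature; Technique: fluorescence polarization readout.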
# LEDGF integ inh – blocks HIV-1 LEDGF/p75-dependent DNA integration; TR-FRET IN-LEDGF/p75 DNA integration, Eu/Cy5; inhibition, % at 3.7 µM; 0.64% of 370,000 active; AID 743269;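 active = inhibition above the screen-wide mean plus 3 SD, cut at about 13% in these data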;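 note: signal is the Cy5 over europium emission ratio at 671 and 618 nm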
# ATG4B inh – inhibitors of human ATG4B cysteine protease; ATG4B cleavage of LC3-PLA2, NBD-HPC fluorescence, 1 h; inhibition, % at 8.33 µM; 0.51% of 340,000 active; AID 504462; in the data active = inhibition above about 40%
# Target sequence (Q9Y4P1 whole entry, looked up): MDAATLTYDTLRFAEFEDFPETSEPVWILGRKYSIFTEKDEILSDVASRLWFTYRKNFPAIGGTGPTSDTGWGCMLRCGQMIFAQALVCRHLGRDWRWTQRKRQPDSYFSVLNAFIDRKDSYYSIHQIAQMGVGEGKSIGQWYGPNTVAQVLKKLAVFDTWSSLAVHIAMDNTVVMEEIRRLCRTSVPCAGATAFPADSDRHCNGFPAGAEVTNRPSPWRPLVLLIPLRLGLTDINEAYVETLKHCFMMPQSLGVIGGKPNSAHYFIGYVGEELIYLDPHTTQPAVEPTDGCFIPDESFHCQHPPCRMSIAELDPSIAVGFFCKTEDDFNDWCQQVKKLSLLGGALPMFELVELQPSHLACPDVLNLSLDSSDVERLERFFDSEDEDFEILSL
# MBD2 DNA inh – MBD2-methylated oligo binding inhibition; Q9UBB5; TR-FRET, MBD2 binding to methylated oligonucleotide; inhibition, % at 4.4 µM; 0.31% of 370,000 active; AID 686964; in the data active = inhibition above about 13%
# rCAG binder – molecules binding r(CAG) RNA repeats | r(CAG) RNA repeat, TO-PRO-1 dye displacement fluorescence | inhibition, % at 3 µM | 1.3% of 370,000 active;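 active = inhibition above the plate cutoff, the mean of all test compounds on that plate plus 3 SD, cut at about 35% in these data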;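 note: higher means more dye released from RNA so lower well fluorescence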
# UHRF1 MBD2 ctr – blocks human UHRF1 binding to methylated DNA | UHRF1 binding to methylated oligo, TR-FRET | inhibition, % at 4.4 µM | 0.75% of 370,000 active | AID 687016; in the data active = inhibition above about 21%;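 note: UHRF1 SRA domain binding a hemimethylated CpG hairpin DNA probe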
# IN multimer act – activates HIV-1 integrase multimerization in LEDGF counter-screen. AID 1053131. activation, % at 7.7 µM. shares compounds with LEDGF integ inh. 17% of 2,000 active. TR-FRET HIV-1 integrase multimerization, biochemical; in the data active = activation above about 8.9%
# TR-FRET interf – TR-FRET optical interference, LEDGF/p75 integration counter-screen; shares compounds with LEDGF integ inh; TR-FRET optical interference counterscreen, HIV-1 IN multimerization; inhibition, % at 7.7 µM; 2,000 tested, under 10 active; AID 1053135;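 active = inhibition above the mean over all tested compounds plus 3 SD, which no compound reached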
# LEDGF integ conf – confirmation of HIV-1 LEDGF/p75-dependent integration inhibitors. AID 1053136. 36% of 2,000 active. inhibition, % at 3.7 µM. shares compounds with LEDGF integ inh. TR-FRET LEDGF/p75-dependent HIV-1 integration, biochemical; in the data active = inhibition above about 14%
# A number is an active result; - = inactive; . = no result shown. The list is not random: actives were taken first. Their share in the collection is about 3.1%.
SMILES,CSN deneddyl inh,LEDGF integ inh,ATG4B inh,MBD2 DNA inh,rCAG binder,UHRF1 MBD2 ctr,IN multimer act,TR-FRET interf,LEDGF integ conf
O=C(O)c1ccc(N/N=C/c2ccc(C(F)(F)F)cc2)cc1,-,-,-,-,-,-,.,.,.
Cc1cc(C(=O)O[C@@H]2CCC[C@]3(C(=O)N(Cc4ccccc4)c4ccccc43)[C@H]2NC(=O)CCc2ccccc2)no1,.,-,.,-,-,-,.,.,.
COc1ccc(S[C@]2(C(=O)NCc3ccccc3)CC(=O)N[C@@H]2c2ccc(OC)cc2)cc1,.,-,.,-,-,-,.,.,.
COc1ccc(NS(=O)(=O)c2cc(NC(=O)c3ccc(=O)[nH]c3)ccc2N2CCOCC2)cc1,-,-,-,-,-,-,.,.,.
Cc1cc(C)n2nc(-c3ccsc3-n3c(C)ccc3C)cc2n1,-,24,-,-,-,-,-,-,20
COc1ccc2c(c1)Cc1sc(NC(C)=O)nc1-2,-,15,-,-,-,-,-,-,27
O=C(Nc1ccccc1)c1ccc(NCCc2ccccc2)c([N+](=O)[O-])c1,-,-,-,-,-,-,.,.,.
CCOC(=O)C1CCN(C(=O)C(C)(C)NC(=O)Nc2ccc3c(c2)CCC3)CC1,.,-,.,-,.,-,.,.,.
CC(C)C[C@H]1CNC(=O)C(=O)N1C[C@H](Cc1ccc(O)cc1)NC(=O)Cc1ccccc1,-,74.6,.,-,-,-,-,-,-
CCC(=O)Nc1ncc2c(n1)CC(c1ccco1)CC2=O (stereo unspecified),-,18.1,-,-,-,-,-,-,-
COc1ccc(-n2nc(C(=O)O)cc2-c2ccccc2)cc1,-,29,-,-,-,-,-,-,-
O=S1(=O)N[C@H](Cc2ccccc2)COc2cccc(N3CCCCC3)c21,.,39,.,-,-,22,-,-,-
COc1cc(CCCN2CCNC[C@H]2Cc2cccc3ccccc23)cc(OC)c1OC,-,44,-,-,-,-,-,-,-
c1ccc2cc3[nH]c(CNc4nc(N5CCOCC5)nc5c4ncn5-c4ccsc4)nc3cc2c1,.,-,.,-,.,-,.,.,.
CCOC(=O)Cn1cc(CN2C(C(=O)OC)CN(Cc3ccc(Cl)cc3)CCS2(=O)=O)nn1 (stereo unspecified),.,-,.,-,-,-,.,.,.
NC(=S)N/N=C/c1c[nH]c2ccc(OCc3ccccc3)cc12,-,.,-,.,.,.,.,.,.
O=C(c1ccccc1)N1CC[C@H]2[C@H](CCCN2Cc2cc(F)cc(F)c2)C1,.,-,.,-,-,-,.,.,.
CC1(C(=O)NS(=O)(=O)Cc2ccccc2)CCN1C(=O)Cc1ccccc1 (stereo unspecified),-,-,.,-,-,-,.,.,.
Cc1cc(C(=O)N/N=C/C=C/c2ccccc2)n[nH]1,-,-,-,-,-,-,.,.,.
COc1ccc(-n2c(SCC(=O)Nc3ccccc3-c3ccccc3)nnc2-c2ccccc2)cc1,.,-,.,-,-,-,.,.,.
Cc1ccc(S(=O)(=O)N2CCCC2)cc1C(=O)N1CCN(Cc2ccccc2)CC1,-,22.4,-,-,-,-,-,-,-
c1coc(CSSCc2ccco2)c1,-,46,-,32,-,83,-,-,-
O=C(Cn1cncn1)NCc1ccc(Cl)cc1,-,19,-,-,-,-,-,-,-
Cc1[nH]n(-c2ccccc2)c(=O)c1C(=O)c1ccccc1,-,-,-,-,-,-,.,.,.
CC[n+]1c(C)sc2c3ccsc3ccc21,-,-,-,-,-,-,.,.,.
SMILES,CSN deneddyl inh,LEDGF integ inh,ATG4B inh,MBD2 DNA inh,rCAG binder,UHRF1 MBD2 ctr,IN multimer act,TR-FRET interf,LEDGF integ conf
Cn1c(=O)c2c(-c3ccccc3)n(-c3cccc(O)c3)cc2n(C)c1=O,-,-,.,-,-,-,.,.,.
CCCc1cc(=O)[nH]c(SCC(=O)NC(=O)OCC)n1,-,25.4,-,-,-,-,-,-,-
O=S(=O)(c1cc(C(F)(F)F)ccc1Cl)N1CCN(c2ccccn2)CC1,-,-,-,-,-,-,.,.,.
C/C=C(\C)CN1CCN(c2ccccc2)CC1,-,27,-,-,-,-,-,-,-
COCCCNC(=O)C[C@H]1C[C@@]2(C(=O)OC)C(=C[C@H](C3CCCC3)O[C@@H]2C)N(CCC2=CCCCC2)C1=O,.,-,.,-,-,-,.,.,.
CCc1ccc(OCC(=O)NNC(=O)CSc2ncnc3sc(C)c(C)c23)cc1,-,-,-,-,-,-,.,.,.
O=C(c1ccccc1)c1nn(-c2ccc(Cl)cc2)c(=O)cc1C(F)(F)F,-,22.6,-,-,-,-,-,-,18.7
Cc1ccc(C)c(OCc2cc(C(=O)N3CCNC(=O)C3)no2)c1,-,27,-,-,-,-,-,-,-
COc1ccc(-c2cc(-c3nnc4sc(Cc5cccs5)nn34)[nH]n2)cc1,.,-,.,-,-,-,.,.,.
O=S(=O)(Nc1ccc(O)c2ccccc12)c1ccc(F)cc1,-,27,-,-,-,-,-,-,-
C=CCNc1nc2ccccc2nc1NS(=O)(=O)c1ccc(F)cc1,-,-,-,-,-,-,.,.,.
CCCCSCc1[nH]c(=O)[nH]c1C(=O)CCCCC(=O)OCC,-,-,-,-,-,-,.,.,.
Oc1ccc(Cl)cc1CNc1cccc2cccnc12,-,37,-,-,-,-,-,-,-
C/C(=C\c1ccccc1)CN1CCN(c2ccccc2)CC1,-,-,-,-,-,-,.,.,.
NC(c1csc(Nc2ccccn2)n1)c1ccccc1Cl (stereo unspecified),-,15,.,-,-,-,-,-,-
CCOC(=O)[C@@]12CCC3=C1N(CCC3)C(=O)[C@H](CC(=O)NCCCOC)C2,.,-,.,-,-,-,.,.,.
COc1ccc(-c2c(Cc3ccccc3)nc(NC(=O)c3ccccc3F)n2C)cc1,.,20,.,-,-,-,-,-,17
O=C(Cn1c(=O)sc2ccccc21)NCc1ccccn1,-,18.6,-,-,-,-,-,-,-
O=C(CC1CC2CCC1C2)Nc1nc(-c2ccccn2)cs1 (stereo unspecified),-,16,-,-,-,-,-,-,-
O=C1C2CCCCC2C(=O)N1c1cccc(OS(=O)(=O)c2ccccc2)c1 (stereo unspecified),-,-,-,-,-,-,.,.,.
CC(C)(C)c1ccc(-c2nnc(SCC(=O)Nc3ccc(Oc4ccccc4)cc3)n2Cc2ccco2)cc1,.,-,.,-,-,-,.,.,.
Cc1ccc(C(=O)NNC(=O)CSc2nc(N)cc(N)n2)cc1,-,-,-,-,-,-,.,.,.
Cc1cc([N+](=O)[O-])ccc1NC(=O)Cc1ccc(F)cc1,-,85,-,-,-,-,-,-,-
Oc1c(Br)cc(Br)cc1CNc1cccc2cccnc12,-,40,-,-,-,-,-,-,21
